{"source": "ChEMBL document CHEMBL3856268", "about": "(J Med Chem, 2016)", "key": {"[1]": {"biological_target": "T1, NAD-dependent protein deacetylase sirtuin-1 (Homo sapiens) (UniProt Q96EB6)", "T1 sequence (whole entry)": "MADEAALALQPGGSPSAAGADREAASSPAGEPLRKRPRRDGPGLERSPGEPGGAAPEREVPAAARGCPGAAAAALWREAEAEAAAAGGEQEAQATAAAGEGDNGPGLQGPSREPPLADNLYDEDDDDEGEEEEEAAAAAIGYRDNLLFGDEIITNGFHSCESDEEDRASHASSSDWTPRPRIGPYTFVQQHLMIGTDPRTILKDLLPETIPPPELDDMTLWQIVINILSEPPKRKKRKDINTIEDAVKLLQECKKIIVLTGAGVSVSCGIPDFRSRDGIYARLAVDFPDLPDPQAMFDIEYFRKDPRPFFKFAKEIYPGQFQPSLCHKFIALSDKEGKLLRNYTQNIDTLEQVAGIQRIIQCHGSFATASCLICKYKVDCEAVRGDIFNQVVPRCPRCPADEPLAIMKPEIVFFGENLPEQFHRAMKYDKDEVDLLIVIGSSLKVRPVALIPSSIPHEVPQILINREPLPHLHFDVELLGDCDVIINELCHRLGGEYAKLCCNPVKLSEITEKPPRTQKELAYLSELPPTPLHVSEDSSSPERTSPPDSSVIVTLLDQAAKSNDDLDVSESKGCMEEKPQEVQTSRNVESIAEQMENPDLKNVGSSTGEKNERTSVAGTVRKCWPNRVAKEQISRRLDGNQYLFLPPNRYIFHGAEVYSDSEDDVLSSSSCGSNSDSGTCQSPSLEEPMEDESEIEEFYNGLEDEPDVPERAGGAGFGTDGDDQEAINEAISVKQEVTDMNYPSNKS", "assay": "Inhibition of 50 nM N-terminal His6-tagged recombinant human SIRT1 expressed in Escherichia coli at 100 uM using RHKK(Ac)W-NH2 as substrate after 30 mins by UV detection-based HPLC method", "summary_of_the_method": "(§1)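 SIRT1 (Sigma stock ~6 μM, 10% glycerol, no BSA) freshly diluted in 50 mM Tris-HCl/Tris pH 8.0. Mixture: 200 μM NAD+, 100 μM RHKK(Ac)W-NH2, 1% DMSO, optional additive (Triton X-100 0.01% v:v; BSA 1 mg/mL). Reaction started by enzyme without preincubation, run at 37 °C with conversion kept at 1–10% (30 min at 50 nM, 1 h at 25 nM, 5–10 min at 250 nM). Read-out: C18 HPLC, UV 220 nm, percent conversion from peak areas.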"}, "[2]": {"biological_target": "T1, NAD-dependent protein deacetylase sirtuin-1 (Homo sapiens)", "assay": "Activation of 25 nM N-terminal His6-tagged recombinant human SIRT1 expressed in Escherichia coli at 100 uM using RHKK(Ac)W-NH2 as substrate after 1 hr in presence of 0.01% TX-100 by UV detection-based HPLC method relative to control", "summary_of_the_method": "as §1"}, "[3]": {"biological_target": "T1, NAD-dependent protein deacetylase sirtuin-1 (Homo sapiens)", "assay": "Activation of 50 nM N-terminal His6-tagged recombinant human SIRT1 expressed in Escherichia coli at 100 uM using RHKK(Ac)W-NH2 as substrate after 30 mins in presence of 0.01% TX-100 by UV detection-based HPLC method relative to control", "summary_of_the_method": "as §1"}, "[4]": {"biological_target": "T1, NAD-dependent protein deacetylase sirtuin-1 (Homo sapiens)", "details": "1 uM"}, "[5]": {"biological_target": "T1, NAD-dependent protein deacetylase sirtuin-1 (Homo sapiens)", "details": "1 uM", "remark": "listed apart in the source"}, "[6]": {"biological_target": "T1, NAD-dependent protein deacetylase sirtuin-1 (Homo sapiens)", "details": "1 uM", "remark": "listed apart in the source"}, "[7]": {"biological_target": "T1, NAD-dependent protein deacetylase sirtuin-1 (Homo sapiens)", "assay": "Binding affinity to 25 to 100 nM N-terminal His6-tagged recombinant human SIRT1 expressed in Escherichia coli at 100 uM by 1H NMR method"}, "[8]": {"biological_target": "T1, NAD-dependent protein deacetylase sirtuin-1 (Homo sapiens)", "assay": "Activation of 8 nM N-terminal His6-tagged recombinant human SIRT1 expressed in Escherichia coli at 100 uM using RHKK(Ac)W-NH2 as substrate in presence of 0.01% TX-100 by UV detection-based HPLC method relative to control", "summary_of_the_method": "(§2)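 Same SIRT1 HPLC deacetylation assay: 50 mM Tris-HCl/Tris pH 8.0, 200 μM NAD+, 100 μM RHKK(Ac)W-NH2, 1% DMSO. Started by enzyme addition, 37 °C. Deacetylated product separated by C18 HPLC, detected at 220 nm, and conversion computed from peak areas.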"}, "[9]": {"biological_target": "T1, NAD-dependent protein deacetylase sirtuin-1 (Homo sapiens)", "assay": "Activation of 25 nM N-terminal His6-tagged recombinant human SIRT1 expressed in Escherichia coli at 100 uM using RHKK(Ac)W-NH2 as substrate after 1 hr in presence of 0.01% Tween 20 by UV detection-based HPLC method", "summary_of_the_method": "as §2"}, "[10]": {"biological_target": "T1, NAD-dependent protein deacetylase sirtuin-1 (Homo sapiens)", "assay": "Inhibition of 8 nM N-terminal His6-tagged recombinant human SIRT1 expressed in Escherichia coli assessed as remaining activity at 100 uM using RHKK(Ac)W-NH2 as substrate by UV detection-based HPLC method relative to control", "summary_of_the_method": "as §2"}, "[11]": {"assay": "Drug aggregation in deuterated phosphate buffer assessed as diffusion coefficient at 100 uM by DOSY NMR method", "assay_type": "physicochemical", "summary_of_the_method": "(§3)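 DOSY at 600 MHz in deuterated phosphate buffer (50 mM, pH 8.0), using stimulated echo with bipolar gradient pulses and spoil gradients. 32 F1 increments of 32 scans, relaxation delay 1 s, acquisition 0.68 s, Δ 50 ms, δ 2.2 ms, 8192 points, 6009 Hz width. Diffusion coefficients taken from residual resonances of the compound.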"}, "[12]": {"biological_target": "T1, NAD-dependent protein deacetylase sirtuin-1 (Homo sapiens)", "assay": "Activation of 50 nM N-terminal His6-tagged recombinant human SIRT1 expressed in Escherichia coli at low micromolar concentration using RHKK(Ac)W-NH2 as substrate after 30 mins in presence of 0.01% TX-100 by UV detection-based HPLC method relative to control", "summary_of_the_method": "as §1"}, "[13]": {"biological_target": "T1, NAD-dependent protein deacetylase sirtuin-1 (Homo sapiens)", "assay": "Inhibition of 25 nM N-terminal His6-tagged recombinant human SIRT1 expressed in Escherichia coli at 100 uM using RHKK(Ac)W-NH2 as substrate after 1 hr by UV detection-based HPLC method relative to control", "summary_of_the_method": "as §1"}, "[14]": {"assay": "Drug aggregation in deuterated phosphate buffer assessed as diffusion coefficient at 1 mM by DOSY NMR method", "assay_type": "physicochemical", "details": "1000 µM", "summary_of_the_method": "as §3"}, "[15]": {"biological_target": "T1, NAD-dependent protein deacetylase sirtuin-1 (Homo sapiens)", "assay": "Activation of 25 nM N-terminal His6-tagged recombinant human SIRT1 expressed in Escherichia coli at 100 uM using RHKK(Ac)W-NH2 as substrate after 1 hr in presence of 0.01% TX-100 by UV detection-based HPLC method"}, "[16]": {"assay": "Drug aggregation in deuterated phosphate buffer assessed as diffusion coefficient at 100 uM in presence of 1.5 uM bovine serum albumin by DOSY NMR method", "assay_type": "physicochemical", "summary_of_the_method": "as §3"}, "[17]": {"assay": "Drug aggregation in deuterated phosphate buffer assessed as diffusion coefficient at 100 uM in presence of 0.01% TX-100 by DOSY NMR method", "assay_type": "physicochemical", "summary_of_the_method": "as §3"}, "[18]": {"assay": "Drug aggregation in deuterated phosphate buffer assessed as diffusion coefficient at 100 uM in presence of 0.001% TX-100 by DOSY NMR method", "assay_type": "physicochemical", "summary_of_the_method": "as §3"}, "[19]": {"biological_target": "T2, NAD-dependent protein deacetylase sirtuin-2 (Homo sapiens, UniProt Q8IXJ6)", "T2 sequence (Q8IXJ6 whole entry)": "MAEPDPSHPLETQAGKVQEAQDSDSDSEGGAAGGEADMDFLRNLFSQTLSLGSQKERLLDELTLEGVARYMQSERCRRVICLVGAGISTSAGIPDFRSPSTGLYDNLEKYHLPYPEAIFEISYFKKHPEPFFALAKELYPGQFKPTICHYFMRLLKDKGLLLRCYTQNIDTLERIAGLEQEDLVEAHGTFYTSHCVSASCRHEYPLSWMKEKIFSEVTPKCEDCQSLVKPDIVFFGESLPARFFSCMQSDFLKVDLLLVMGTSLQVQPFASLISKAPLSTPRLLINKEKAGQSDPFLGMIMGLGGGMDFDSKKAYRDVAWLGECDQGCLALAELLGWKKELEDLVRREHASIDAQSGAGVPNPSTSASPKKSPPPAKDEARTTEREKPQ", "assay": "Inhibition of human recombinant GST-fused SIRT2 expressed in Escherichia coli DH5-alpha using [3H]acetic acid labeled MPSDKTIGG as substrate after overnight incubation by liquid scintillation counting method"}, "[20]": {"biological_target": "T3, NAD-dependent protein deacetylase sirtuin-1 (Homo sapiens, UniProt Q96EB6)", "T3 sequence (Q96EB6 whole entry)": "T1 sequence (whole entry)", "assay": "Inhibition of human recombinant GST-fused SIRT1 expressed in Escherichia coli DH5-alpha using [3H]acetic acid labeled MPSDKTIGG as substrate after overnight incubation by liquid scintillation counting method"}}, "note": "Active and inactive are the calls of the source. The rule behind the calls is not given here.", "data": [{"compound": "CC(C)=CCC[C@]1(C)[C@@H](CC=C(C)C)C[C@@]2(CC=C(C)C)C(=O)[C@]1(C(=O)C(C)C)C(=O)C(CC=C(C)C)=C2OCC(=O)O", "values": [{"measurement": "inhibition", "setting": "[1]", "result": "Active"}, {"measurement": "Activity", "setting": "[2]", "result": "Active"}, {"measurement": "Activity", "setting": "[3]", "result": "Active"}]}, {"compound": "CC(C)=CCC[C@]1(C)[C@@H](CC=C(C)C)C[C@]2(CC=C(C)C)C(=O)C(CC=C(C)C)=C(O)[C@@]1(C(=O)C(C)C)C2=O", "values": [{"measurement": "inhibition", "setting": "[1]", "result": "Active"}, {"measurement": "Activity", "setting": "[3]", "result": "Active"}]}, {"compound": "CC1=CCC(C(=O)/N=C2\\CC=C(S(=O)(=O)O)c3cc(S(=O)(=O)O)cc(S(=O)(=O)O)c32)=C/C1=N/C(=O)C1=CC=C/C(=N\\C(=O)/N=C2\\C=CC=C(C(=O)/N=C3/CC(C(=O)/N=C4\\CC=C(S(=O)(=O)O)c5cc(S(=O)(=O)O)cc(S(=O)(=O)O)c54)=CC=C3C)C2)C1", "values": [{"measurement": "inhibition", "setting": "[4]", "result": "Active"}, {"measurement": "inhibition", "setting": "[5]", "result": "Active"}, {"measurement": "inhibition", "setting": "[6]", "result": "Active"}]}, {"compound": "CC(C)=CCC[C@]1(C)[C@@H](CC=C(C)C)C[C@]2(CC=C(C)C)C(=O)[C@@]1(CC=C(C)C)C(=O)C(C(=O)c1ccc(O)c(O)c1)=C2O", "note": "[GUTTIFERONE A]", "values": [{"measurement": "Activity", "setting": "[7]", "result": "Active"}, {"measurement": "Activity", "setting": "[8]", "result": 158, "unit": "%"}, {"measurement": "inhibition", "setting": "[1]", "result": "Active"}, {"measurement": "Activity", "setting": "[9]", "result": "Active"}, {"measurement": "Activity", "setting": "[10]", "result": 1, "unit": "%"}, {"measurement": "D", "setting": "[11]", "result": 2.706, "unit": "×10⁻¹⁰ m2/s"}, {"measurement": "fold change (FC)", "setting": "[2]", "result": 2}, {"measurement": "fold change (FC)", "setting": "[3]", "result": 2}, {"measurement": "Activity", "setting": "[12]", "result": "Active"}, {"measurement": "inhibition", "setting": "[13]", "result": 90, "unit": "%"}, {"measurement": "D", "setting": "[14]", "result": 2.246, "unit": "×10⁻¹⁰ m2/s"}, {"measurement": "Activity", "setting": "[15]", "result": "Active"}, {"measurement": "D", "setting": "[16]", "result": 1.61, "unit": "×10⁻¹⁰ m2/s"}, {"measurement": "D", "setting": "[17]", "result": 1.808, "unit": "×10⁻¹⁰ m2/s"}, {"measurement": "D", "setting": "[18]", "result": 2.298, "unit": "×10⁻¹⁰ m2/s"}]}, {"compound": "CC(C)=CCC/C(C)=C/C[C@@H]1C[C@]2(CC=C(C)C)C(=O)[C@@](CC=C(C)C)(C(=O)C(C(=O)c3ccc(O)c(O)c3)=C2O)[C@@]1(C)CCC=C(C)C", "note": "[OBLONGIFOLIN C]", "values": [{"measurement": "IC50", "setting": "[19]", "result": 22, "unit": "µM"}, {"measurement": "IC50", "setting": "[20]", "result": 9, "unit": "µM"}]}]}
